High-throughput results deposited in PubChem by several laboratories.
V-ATPase pHluor: alters yeast V-ATPase proton transport. S. cerevisiae, pHLuorin cytosolic pH fluorescence. response, % at 10 µM. actives 0.37% (n = 350,000); in the data active means response mostly above about 7.3%, no sharp cut-off; inactive means mostly below about 5.4%; further: actives read high
Dynein cargo inh: blocks dynein driven cargo transport along microtubules | z-score, hits read low | 3617.4 mouse cells, GR-EGFP nuclear translocation imaging; test concentration mostly 20 µM; stimulated with dexamethasone, 1 µM; hits give low values | actives 0.47% (n = 220,000);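 active means plate z-score of nuclear minus cytoplasmic receptor signal below a set negative limit, without overly bright fluorescence or cell loss, cut at about -3.5 in these data, passing the limit was not always enough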;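 further: z-score of nuclear minus cytoplasmic ring GR-EGFP intensity difference per well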
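Also added: dexamethasone, 1.0 µM final. Medium: tet-free, stripped-serum medium. Detection: fixed, Hoechst-stained cells imaged at 10x for EGFP. Read-out: nuclear-to-cytoplasmic GR-EGFP distribution per well. Times: induction 48 h, compound 1 h, agonist 30 min.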
ABCB6 inh 2: inhibitors of human ABC transporter ABCB6 | actives 0.19% (n = 360,000) | K562-ABCB6 porphyrin accumulation, flow cytometry, 1 h; hits give low values | fluorescence ratio to DMSO, % at 10 µM | Q9NP58;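 active means fluorescence ratio to DMSO below 75%, the collection mean minus 3 SD; inconclusive means too few cells collected in the well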;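 further: signal is porphyrin accumulated inside mitochondria; lower ratio means ABCB6 inhibition with less porphyrin fluorescence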
pCIP destab: lowers stability of the mouse p/CIP coactivator protein; Q05BA5; F442A p/CIP-EGFP cells, EGFP fluorescence, 16 h; decrease of EGFP signal, % at 10 µM; actives 0.01% (n = 290,000); AID 1984;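 active means EGFP signal decrease of at least 30% at 10 µM or well 3 SD below plate mean, unless failing retest; inactive means the rest, including hits failing retest or dose response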
KCC2 mod: modulators of human KCC2 chloride dependent transport; Q9H2X9; KCC2 cells, thallium flux FluoZin-2 fluorescence; B-score of Tl+ flux slope (higher = more flux/activation; lower = inhibition) at 10 µM; actives 2.2% (n = 190,000); AID 1456;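 active means thallium flux slope and its plate-corrected score both differing from the plate sample mean at a set confidence after two filtering rounds, in either direction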;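 further: slope of fluorescence scaled to starting intensity during 10 to 20 s after thallium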
Target sequence (Q9H2X9 whole entry, looked up): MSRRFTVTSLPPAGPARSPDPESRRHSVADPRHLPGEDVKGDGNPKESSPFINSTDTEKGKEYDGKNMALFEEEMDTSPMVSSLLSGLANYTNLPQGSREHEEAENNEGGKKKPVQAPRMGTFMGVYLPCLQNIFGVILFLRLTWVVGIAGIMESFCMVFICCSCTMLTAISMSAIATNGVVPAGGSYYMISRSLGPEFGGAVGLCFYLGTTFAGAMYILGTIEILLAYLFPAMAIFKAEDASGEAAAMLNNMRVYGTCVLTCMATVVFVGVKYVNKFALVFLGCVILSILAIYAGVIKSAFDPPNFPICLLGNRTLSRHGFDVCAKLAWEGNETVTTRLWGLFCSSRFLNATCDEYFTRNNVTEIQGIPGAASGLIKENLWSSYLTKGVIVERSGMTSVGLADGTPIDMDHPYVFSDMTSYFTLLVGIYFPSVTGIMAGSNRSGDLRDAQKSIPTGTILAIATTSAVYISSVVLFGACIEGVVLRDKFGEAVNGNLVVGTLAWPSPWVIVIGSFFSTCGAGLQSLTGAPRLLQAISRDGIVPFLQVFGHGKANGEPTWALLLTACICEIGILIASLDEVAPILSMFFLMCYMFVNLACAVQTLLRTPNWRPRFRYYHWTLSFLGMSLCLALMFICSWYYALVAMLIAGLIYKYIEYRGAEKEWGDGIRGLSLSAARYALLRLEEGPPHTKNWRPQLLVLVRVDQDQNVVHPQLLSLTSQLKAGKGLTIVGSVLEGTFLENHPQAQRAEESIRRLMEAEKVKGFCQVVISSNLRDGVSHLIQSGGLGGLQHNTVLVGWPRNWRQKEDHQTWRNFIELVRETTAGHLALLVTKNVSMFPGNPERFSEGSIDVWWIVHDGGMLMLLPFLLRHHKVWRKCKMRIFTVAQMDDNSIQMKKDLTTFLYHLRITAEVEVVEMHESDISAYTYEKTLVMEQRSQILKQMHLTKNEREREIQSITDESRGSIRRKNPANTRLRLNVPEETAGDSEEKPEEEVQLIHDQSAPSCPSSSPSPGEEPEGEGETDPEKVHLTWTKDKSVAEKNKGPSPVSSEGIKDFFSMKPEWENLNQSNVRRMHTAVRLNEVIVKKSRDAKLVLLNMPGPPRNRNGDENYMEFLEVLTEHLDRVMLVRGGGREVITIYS
KCC2 sec1: KCC2 (human) modulation, secondary assay; AID 1713; actives 15% (n = 3,700); HEK293-KCC2, thallium flux, FluoZin2 fluorescence; hits give high values; shares compounds with KCC2 mod; normalised thallium flux (F/F0 slope) at 10 µM;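 active means thallium flux slope above the same plate's solvent-only control mean plus 3 SD; inconclusive means the two replicate wells disagree; inactive means no significant difference from solvent-only control wells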
KCC2 bumet counter: thallium flux persisting under bumetanide in KCC2 cells, counter-screen secondary assay | HEK293-KCC2 + bumetanide/ouabain, thallium flux FluoZin2; hits give high values | normalized thallium flux at 10 µM | shares compounds with KCC2 mod | actives 49% (n = 3,700);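 active means thallium entry rate above the same plate's blocked-transporter control wells by more than 3 SD; inconclusive means the two repeat wells disagree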;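 further: raw slope of fluorescence over initial fluorescence between 10 and 20 s after thallium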
KCC2 sec2: KCC2 (human) modulation, second secondary assay; shares compounds with KCC2 mod; HEK293-KCC2, thallium flux FluoZin2 fluorescence; actives lie on both sides; F/F0 rise rate, 10–20 s post-thallium; normalized thallium flux at 10 µM; actives 23% (n = 3,700); AID 1715;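 active means thallium flux slope more than 3 SD above or below the plate's solvent-only control mean, mostly below; inconclusive means the two repeat wells disagreed; inactive means no significant shift from solvent-only controls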
HEK293 Tl flux: counter-screen for KCC2 modulators: effect in parental HEK293 cells. shares compounds with KCC2 mod. thallium flux FluoZin2, ouabain; baseline-ratio fluorescence slope, 10–20 s after thallium. thallium flux rate (normalised fluorescence) at 10 µM. actives 46% (n = 3,700);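 active means thallium flux rate significantly above the same plate's solvent-only control wells, beyond their mean plus 3 SD; inconclusive means the two replicate wells gave conflicting results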
KCC2 ouabain: confirmation of human KCC2 modulators with ouabain. shares compounds with KCC2 mod. HEK293-KCC2, thallium flux FluoZin2 fluorescence; bidirectional: low = inhibitor, high = activator. raw Tl+ flux slope (below DMSO = inhibition, above = activation) at 10 µM. actives 48% (n = 3,700). AID 1717;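 active means thallium flux slope beyond 3 SD from same-plate DMSO control mean in most replicates, usually higher, sometimes lower; inconclusive means repeat tests gave conflicting results; inactive means no significant difference from controls in most replicates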;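 further: slope of initial-normalized fluorescence between seconds 10 and 20 after thallium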
HEK counter2: parental HEK flux effect, counter-screen 2; shares compounds with KCC2 mod; HEK293 parental, thallium flux FluoZin-2 fluorescence slope; thallium flux slope at 10 µM; actives 33% (n = 3,700); AID 1718;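 active means thallium flux slope above the same plate's solvent-control mean plus 3 SD in both duplicate wells; inconclusive means duplicate wells that disagreed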;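 further: run without ouabain in cells lacking the KCC2 cotransporter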
A number is an active result; i = inactive; ? = inconclusive; nt = not tested or not shown. The full list was thinned out, with hits kept by preference.

SMILES	V-ATPase pHluor	Dynein cargo inh	ABCB6 inh 2	pCIP destab	KCC2 mod	KCC2 sec1	KCC2 bumet counter	KCC2 sec2	HEK293 Tl flux	KCC2 ouabain	HEK counter2
COC1CCN(Cc2c(C(=O)N3CCN(C4CCCCC4)CC3)nc3ccccn23)CC1	i	nt	i	i	nt	nt	nt	nt	nt	nt	nt
NNC(=O)C12CC3CC(C1)CC(n1ncnn1)(C3)C2	i	i	i	i	i	nt	nt	nt	nt	nt	nt
COc1ccc(-c2[nH]nc3nc(N4CCN(C(=O)c5ccoc5)CC4)cc(C(F)(F)F)c23)cc1	i	nt	i	nt	nt	nt	nt	nt	nt	nt	nt
COc1ccc(C2C(C#N)=C(N)Oc3cc(C)[nH]c(=O)c32)c(OC)c1OC (stereo not drawn)	i	i	i	i	nt	i	i	i	i	i	i
O=C(OCC(=O)N1CCN(c2ccccc2)CC1)c1cc(F)c(F)cc1Cl	i	nt	i	nt	nt	nt	nt	nt	nt	nt	nt
CCc1ccc(-n2c(SCC(=O)c3ccc4c(c3)NC(=O)CO4)nc3ccccc3c2=O)cc1	i	i	i	i	2.9	i	0.012	i	0.0086	?	i
CC(=O)Oc1ccc(Cn2c(C)c(C(=O)NCc3cccc(C(F)(F)F)c3)sc2=O)cc1	nt	nt	i	nt	nt	nt	nt	nt	nt	nt	nt
COc1ccc(-c2csc(C(NC(C)=O)c3ccc(F)c(F)c3)n2)cn1 (stereo not drawn)	nt	nt	i	nt	nt	nt	nt	nt	nt	nt	nt
Cc1ccc(CNc2nc(C)nc3sc4c(c23)CCC4)cc1	i	i	i	i	i	nt	nt	nt	nt	nt	nt
COc1ccc(C(=O)N2N=C(c3ccccc3)CC2(O)C(F)(F)F)cc1 (stereo not drawn)	i	i	i	i	10.8	i	0.0171	i	0.0138	0.0258	0.0169
O=C(CCC(=O)OCC(F)(F)C(F)F)Nc1ccc(Cl)cc1	i	i	i	i	8.28	i	i	?	i	i	i
COc1ccc(CNc2cc(C)nc3ccc(OC)cc23)cc1	i	nt	i	i	nt	nt	nt	nt	nt	nt	nt
Cc1ccc(-n2c(=S)[nH]c3c(oc4ccccc43)c2=O)cc1C	i	i	i	i	5.69	0.0171	0.0398	i	0.0176	0.0293	0.0123
Cc1ccc(OCc2nc(-c3ccccc3)no2)cc1	i	i	i	i	i	nt	nt	nt	nt	nt	nt
CCCN(CC(=O)Nc1ccccc1C)C(=O)C1CCN(C(=O)Nc2ccccc2)CC1	i	nt	i	nt	nt	nt	nt	nt	nt	nt	nt
CCn1c(C)cc(C(=O)COC(=O)CNC(=O)c2ccco2)c1C	i	nt	i	nt	nt	nt	nt	nt	nt	nt	nt
O=C(NCC(c1cccs1)N1CCOCC1)c1ccccc1NS(=O)(=O)c1ccc(Cl)c([N+](=O)[O-])c1 (stereo not drawn)	i	i	i	i	-3.6	i	i	0.0265	0.00608	0.0162	?
COc1cc(/C=C/C(=O)N2C(=O)c3cccc(N)c3C2=O)cc(OC)c1OC	i	i	i	i	i	nt	nt	nt	nt	nt	nt
CC1(C)c2[nH]c3ccccc3c2C[C@H]2C(=O)N(CCCCCO)CC(=O)N21	i	nt	i	i	nt	nt	nt	nt	nt	nt	nt
O=C(Nc1nnc(-c2ccc(F)cc2)o1)c1cccc([N+](=O)[O-])c1	i	i	i	i	48	0.033	0.09	0.044	?	0.072	0.023
O=C(CCCn1ncn2c(cc3occc32)c1=O)N1CCc2ccccc2C1	i	i	i	i	-2.8	i	i	0.024	i	?	i
COc1ccc(-n2c(=S)[nH]c3cc(C(=O)N4CCN(c5ccccc5)CC4)ccc3c2=O)cc1	i	nt	i	i	nt	nt	nt	nt	nt	nt	nt
O=C(Nc1nc(COc2ccccc2)cs1)C1CCC1	i	i	i	i	-4.34	i	i	?	i	0.0133	?
CCOc1ccc(NC(=O)c2cc(SC)ccc2Cl)cc1	i	i	i	i	i	nt	nt	nt	nt	nt	nt
COCCCNC(=O)c1ccc2sc([C@@H]3O[C@H](CO)[C@H](O)[C@H](O)[C@H]3O)nc2c1	nt	nt	i	nt	nt	nt	nt	nt	nt	nt	nt
SMILES	V-ATPase pHluor	Dynein cargo inh	ABCB6 inh 2	pCIP destab	KCC2 mod	KCC2 sec1	KCC2 bumet counter	KCC2 sec2	HEK293 Tl flux	KCC2 ouabain	HEK counter2
CCCc1c(-c2ccccc2)ncn1Cc1ccccc1OC	nt	nt	i	nt	nt	nt	nt	nt	nt	nt	nt
COCCNC(=O)C1(C)CCCN(C(=O)c2cccc(C(F)(F)F)c2)C1 (stereo not drawn)	nt	nt	i	nt	nt	nt	nt	nt	nt	nt	nt
O=C(CSc1nnc(-c2ccccc2Br)o1)N1CCc2ccccc2C1	i	i	i	i	-5.4	i	i	0.021	?	0.011	i
O=C(CSc1nc2ccccc2n1CCc1ccccc1)NC1CCS(=O)(=O)C1 (stereo not drawn)	i	i	i	i	7.21	i	0.0214	i	0.0108	0.0284	0.0111
CC1(C(=O)NS(=O)(=O)c2ccccc2)CCN1C(=O)C1(c2ccccc2)CCCC1 (stereo not drawn)	nt	nt	i	nt	nt	nt	nt	nt	nt	nt	nt
FC(F)(F)c1ccccc1NC(=S)Nc1ccccc1	i	nt	i	i	nt	nt	nt	nt	nt	nt	nt
COc1ccc(-c2nc3c(C)cc(Br)cn3c2Cc2cccc(Cl)c2)cc1OC	nt	nt	i	nt	nt	nt	nt	nt	nt	nt	nt
O=C(NC(=S)Nc1nc(-c2ccccc2)cs1)c1ccco1	i	i	i	i	16	?	0.045	i	0.02	0.032	0.012
CCOc1[nH]n(-c2ccccc2)c(=O)c1C=Nc1ccc(OC)cc1	i	i	i	i	4.1	i	0.01	i	0.0093	i	?
O=c1c2cc3c(cc2[nH]c(=S)n1Cc1ccco1)OCO3	i	i	i	i	6.5	?	0.027	i	0.012	?	0.01
O=C1C(Cl)=C(NCCCO)C(=O)c2ccccc21	i	i	i	i	nt	nt	nt	nt	nt	nt	nt
c1ccc(OCc2nn3c(Cn4nnc5ccccc54)nnc3s2)cc1	i	i	i	i	-2.6	i	i	i	i	0.015	i
CCOC(=O)C1=C(CC)Nc2ccccc2N/C1=N\S(=O)(=O)c1cc(Br)ccc1Br	i	i	i	i	-4.03	i	?	0.0236	0.00634	0.0152	?
O=c1c2ccccc2n2c(-c3cccc(Cl)c3)nnc2n1Cc1ccccc1	i	i	i	i	i	nt	nt	nt	nt	nt	nt
O=C(NC(=S)NNC(=O)[C@H]1C[C@@H]1c1ccccc1)c1cccc(F)c1	i	i	i	i	67	i	0.086	0.06	0.061	0.067	0.05
CS(=O)(=O)c1ccc(C(=O)OCC(=O)Nc2cccnc2Cl)cc1[N+](=O)[O-]	i	nt	i	nt	nt	nt	nt	nt	nt	nt	nt
COc1ccccc1C(=O)NNC1=C(C(=O)C(F)(F)F)CCC1	i	i	i	i	4.9	i	0.044	0.043	0.038	0.041	0.036
Brc1ccccc1-c1nnc2sc(Cc3ccccc3)nn12	i	i	i	i	-4.1	i	i	?	?	0.013	i
